Measured values from different studies.
Lines come from different studies, so protocols differ.
FLT3: Receptor-type tyrosine-protein kinase FLT3 (FLT3, Homo sapiens, UniProt P36888)
FLT3 N841I: Receptor-type tyrosine-protein kinase FLT3 (FLT3, Homo sapiens, UniProt P36888, N841I)

SMILES | target | read-out | mode | method | concentration | quantity | value
Cn1cc(-c2cc(F)cc(N3CCn4c(cc5c4CCCC5)C3=O)c2CO)cc(Nc2ccc(N3CCN(C4COC4)CC3)cn2)c1=O | FLT3 | enzyme activity | inhibitor | – | 0.1 µM | inhibition | 12%
C#Cc1n[nH]c2c(-c3cn([C@@H](C)c4ccccc4)c(=O)[nH]c3=O)cc(F)cc12 | FLT3 | enzyme activity | inhibitor | – | 0.1 µM | inhibition | 4.9%
Nc1ncc(-c2nc(N3CCOCC3)nc(N3CCOCC3)n2)c(C(F)F)n1 | FLT3 N841I | binding | – | competition with immobilised ligand | 10 µM | remaining binding | 46%
N#CC1(c2ccccn2)CCN(Cc2cc(C(=O)O)c(=O)n3ccccc23)CC1 | Receptor-type tyrosine-protein kinase FLT3 (FLT3, Homo sapiens, UniProt P36888, F691L/ITD) | cell-free assay | – | competition with immobilised ligand | 1 µM | remaining binding | 100%
COc1ncccc1-c1cnn2ccc(N3CCN(C(=O)OC(C)C)CC3)nc12 | FLT3 | binding | – | competition with immobilised ligand | 1 µM | remaining binding | 100%
C#Cc1n[nH]c2c(-c3cn(C(C)c4ccccn4)c(=O)[nH]c3=O)cc(F)cc12 (centres unmarked) | FLT3 | enzyme activity | inhibitor | – | 1 µM | inhibition | 8%
Cn1cncc1[C@@](O)(COc1ccc(C#N)cc1-c1ccc(OC(F)(F)F)cc1)c1ccc(C#N)cc1 | Receptor-type tyrosine-protein kinase FLT3 (FLT3, Homo sapiens, UniProt P36888, ITD) | cell-free assay | – | competition with immobilised ligand | 1 µM | remaining binding | 89%
CC(C)(C)c1cc(C=C(C#N)C#N)cc(Br)c1O | FLT3 | enzyme activity | inhibitor | – | 0.5 µM | remaining activity | 102%
Cn1cc(-c2cccc(N3CCc4c(sc5c4CC(C)(C)C5)C3=O)c2CO)cc(Nc2ccncn2)c1=O | FLT3 | enzyme activity | inhibitor | – | 1 µM | inhibition | -6%
Cc1nn(C)cc1-c1nc2c(N3CCN(Cc4ccc(Cl)cc4)CC3)c(Cl)cnc2[nH]1 | FLT3 N841I | binding | – | competition with immobilised ligand | 1 µM | remaining binding | 0%
O=c1[nH]c2ccccc2n1C1CCN(Cc2ccc(-c3[nH]c4cc5ncnc5cc4nc3-c3ccccc3)cc2)CC1 | FLT3 | cell-free assay | – | – | 0.5 µM | remaining signal | 94.6%
